# Source: ChEMBL document CHEMBL1139819, “Cyanopyridyl containing 1,4-dihydroindeno[1,2-c]pyrazoles as potent checkpoint kinase 1 inhibitors: improving oral biovailability” (Bioorg Med Chem Lett, 2007)
# How the values were obtained:
# HeLa = assay: Antiproliferative activity against HeLa cells assessed as […] by MTS assay; assay type: functional, cell-based; settings: Homo sapiens
# Method in brief: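 MTS proliferation assay in HeLa cells. […] For the combination, the regression baseline was set to the inhibition given by 150 nM doxorubicin alone. The combo/single EC50 ratio indexes potentiation.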
# [1] = Antiproliferative activity against H1299 cells assessed as reduction in G2/M cell population by FACS assay; assay type: functional, cell-based; settings: Homo sapiens, NCI-H1299
# Method in brief: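 Cell cycle analysis by FACS in H1299 cells. EC50 is the inhibitor concentration that halves the G2/M population induced by 500 nM doxorubicin (combo). It was also measured without doxorubicin (single).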
# [2] = molecular target: T1, Serine/threonine-protein kinase Chk1 (Homo sapiens, UniProt O14757); assay: Inhibition of recombinant CHK1
# T1 sequence (O14757 whole entry): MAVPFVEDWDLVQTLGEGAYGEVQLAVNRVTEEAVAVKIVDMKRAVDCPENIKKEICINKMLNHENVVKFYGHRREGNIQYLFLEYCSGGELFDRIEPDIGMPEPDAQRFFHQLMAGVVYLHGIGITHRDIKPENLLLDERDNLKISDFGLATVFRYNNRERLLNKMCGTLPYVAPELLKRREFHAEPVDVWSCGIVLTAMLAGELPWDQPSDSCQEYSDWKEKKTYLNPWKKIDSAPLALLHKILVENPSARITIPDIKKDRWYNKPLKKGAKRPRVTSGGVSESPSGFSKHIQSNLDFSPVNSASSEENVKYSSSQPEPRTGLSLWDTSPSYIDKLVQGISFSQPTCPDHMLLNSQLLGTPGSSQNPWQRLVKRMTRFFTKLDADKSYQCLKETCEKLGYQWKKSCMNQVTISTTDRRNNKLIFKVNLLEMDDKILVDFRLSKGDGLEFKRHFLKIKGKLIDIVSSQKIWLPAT
# Method in brief: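 Substrate is 5 µM human biotinylated Cdc25c peptide. Buffer is 25 mM Hepes pH 7.4, 10 mM MgCl2, Triton X-100, 0.5 mM DTT. ATP at 5 µM plus 33P-ATP, with 2% DMSO. Run 30 min at room temperature, stopped with NaCl/EDTA, then 33P incorporation captured on a Flash Plate.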
# [3] = Dissociation constant, pKa of the compound; assay type: physicochemical
# [4] = AUC in mouse at 10 mg/kg, po; assay type: ADME, organism-based; design: dose 10 mg/kg, route oral; settings: plasma
# Method in brief: (§1)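 Oral dosing in mice at 10 mg/kg. Plasma exposure read as AUC and Cmax.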
# [5] = AUC in mouse at 10 mg/kg, ip; assay type: ADME, organism-based; design: dose 10 mg/kg, route intraperitoneal; settings: plasma
# Method in brief: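 Mice dosed intraperitoneally at 10 mg/kg. Vehicle is 2.5% EtOH, 5% Tween 80, 25% PEG400 in PBS, or for some entries 10% NMP, 20% Solutol, 70% PBS. Plasma exposure is given as AUC.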
# [6] = Half life in mouse at 3.0 mg/kg, iv; assay type: ADME, organism-based; design: dose 3 mg/kg, route intravenous; settings: in vivo
# [7] = Oral bioavailability in mouse at 10 mg/kg; assay type: ADME, organism-based; settings: in vivo
# [8] = Volume of distribution in mouse at 3.0 mg/kg, iv; assay type: ADME, organism-based; design: dose 3 mg/kg, route intravenous; settings: in vivo
# [9] = Cmax in mouse at 10 mg/kg, po; assay type: ADME, organism-based; design: dose 10 mg/kg, route oral; settings: in vivo; method in brief: as §1
# Mus musculus = assay: AUC in mouse at 3.0 mg/kg, iv; assay type: ADME, organism-based, Plasma; design: dose 3 mg/kg, route intravenous; settings: in vivo
# [10] = AUC in Nu/Nu mouse at 10 mg/kg/day, po in phosal; assay type: ADME, organism-based; design: route oral; settings: plasma
# Method in brief: (§2)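 Oral dosing in Nu/Nu mice at 10, 25 or 50 mkd in one of two vehicles, NMP or Phosal.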
# [11] = AUC in Nu/Nu mouse at 25 mg/kg/day, po in NMP; assay type: ADME, organism-based; design: route oral; settings: plasma; method in brief: as §2
# [12] = AUC in Nu/Nu mouse at 25 mg/kg/day, po in phosal; assay type: ADME, organism-based; design: route oral; settings: plasma; method in brief: as §2
# [13] = AUC in Nu/Nu mouse at 10 mg/kg/day, po in NMP; assay type: ADME, organism-based; design: route oral; settings: plasma; method in brief: as §2
# [14] = AUC in Nu/Nu mouse at 50 mg/kg/day, po in phosal; assay type: ADME, organism-based; design: route oral; settings: plasma; method in brief: as §2
# [15] = AUC in Nu/Nu mouse at 50 mg/kg/day, po in NMP; assay type: ADME, organism-based; design: route oral; settings: plasma; method in brief: as §2
EC50 (HeLa),IC50 [2],pKa [3],AUC [5],Structure (SMILES),also measured
> 59000 nM,,,,COc1cc2c(cc1OC)-c1n[nH]c(-c3ccc(-c4ccc(O)cc4)cc3)c1C2,EC50 [1]: > 10000 nM
,3.8 nM,,,COc1cc2c(cc1OCCN1CCOCC1)Cc1c(-c3ccc(C#N)nc3)n[nH]c1-2,
5400 nM,0.92 nM,9.1,,N#Cc1ccc(-c2n[nH]c3c2Cc2ccc(OCCCN4CCCOCC4)cc2-3)cn1,AUC [4]: 0.031 µg·h/mL
4000 nM,2.6 nM,9.1,,N#Cc1ccc(-c2n[nH]c3c2Cc2ccc(OCCCN4CCCCC4)cc2-3)cn1,
,3.1 nM,,0.3 µg·h/mL,COc1cc2c(cc1OCCO)Cc1c(-c3ccc(C#N)nc3)n[nH]c1-2,
,3 nM,,0.93 µg·h/mL,COc1cc2c(cc1OCCN1CCOCC1)-c1[nH]nc(-c3ccc(C#N)nc3)c1C2,
2700 nM,1 nM,11,,N#Cc1ccc(-c2n[nH]c3c2Cc2ccc(OCCCC4CCNCC4)cc2-3)cn1,
> 59000 nM,3.2 nM,,2.6 µg·h/mL,N#Cc1ccc(-c2n[nH]c3c2Cc2ccc(OCCCN4CCOCC4)cc2-3)cn1,half-life [6]: 1.4 h; bioavailability [7]: 44%; Vd [8]: 7.6 L/kg; Cmax [9]: 0.66 µM; AUC (Mus musculus): 2 µg·h/mL; AUC [4]: 3 µg·h/mL
,1.1 nM,,,COc1cc2c(cc1OCCc1scnc1C)-c1[nH]nc(-c3ccc(C#N)nc3)c1C2,
> 59000 nM,52 nM,1.6,,N#Cc1ccc(-c2n[nH]c3c2Cc2ccc(OCCCc4cccs4)cc2-3)cn1,
7600 nM,6.4 nM,3.3,,Cc1ncsc1CCOc1ccc2c(c1)-c1[nH]nc(-c3ccc(C#N)nc3)c1C2,
8100 nM,1.4 nM,,,N#Cc1ccc(-c2n[nH]c3c2Cc2ccc(OCCCCCN4CCOCC4)cc2-3)cn1,
> 59000 nM,7 nM,,,N#Cc1ccc(-c2n[nH]c3c2Cc2ccc(NCCN4CCOCC4)cc2-3)cn1,
33000 nM,16 nM,,,N#Cc1ccc(-c2n[nH]c3c2Cc2ccc(NC(=O)CCN4CCOCC4)cc2-3)cn1,
> 59000 nM,,5.7,5.7 µg·h/mL,N#Cc1ccc(-c2n[nH]c3c2Cc2ccc(OCCN4CCOCC4)cc2-3)cn1,
33000 nM,1.5 nM,6.9,2.2 µg·h/mL,CC(=O)N1CCN(CCCCOc2ccc3c(c2)-c2[nH]nc(-c4ccc(C#N)nc4)c2C3)CC1,
9700 nM,1.2 nM,,,N#Cc1ccc(-c2n[nH]c3c2Cc2ccc(CCCCN4CCOCC4)cc2-3)cn1,
> 59000 nM,6.4 nM,,,N#Cc1ccc(-c2n[nH]c3c2Cc2cc(OCCCN4CCOCC4)ccc2-3)cn1,
> 59000 nM,1.1 nM,7.2,,N#Cc1ccc(-c2n[nH]c3c2Cc2ccc(OCCCn4ccnc4)cc2-3)cn1,
> 59000 nM,,,,COc1cc2c(cc1OC)-c1[nH]nc(-c3ccc(C#N)nc3)c1C2,EC50 [1]: > 10000 nM
6200 nM,1.5 nM,9.1,,CN1CCN(CCCOc2ccc3c(c2)-c2[nH]nc(-c4ccc(C#N)nc4)c2C3)CC1,
21000 nM,0.75 nM,,10.4 µg·h/mL,N#Cc1ccc(-c2n[nH]c3c2Cc2ccc(OCCCCN4CCOCC4)cc2-3)cn1,AUC [10]: 5 µg·h/mL; half-life [6]: 1.4 h; AUC [11]: 12 µg·h/mL; AUC [12]: 15 µg·h/mL; AUC [13]: 6 µg·h/mL; bioavailability [7]: > 50%; Vd [8]: 6.9 L/kg; Cmax [9]: 0.77 µM; AUC [14]: 32 µg·h/mL; AUC (Mus musculus): 2.1 µg·h/mL; AUC [15]: 25 µg·h/mL; AUC [4]: > 3.3 µg·h/mL
> 59000 nM,6.5 nM,,,N#Cc1ccc(-c2n[nH]c3c2Cc2cc(OCCN4CCOCC4)ccc2-3)cn1,
,3.7 nM,,0.47 µg·h/mL,COc1cc2c(cc1OCc1ccccn1)Cc1c(-c3ccc(C#N)nc3)n[nH]c1-2,
,2.5 nM,,,COc1cc2c(cc1OCCc1scnc1C)Cc1c(-c3ccc(C#N)nc3)n[nH]c1-2,
,2.6 nM,,,COc1cc2c(cc1OCCO)-c1[nH]nc(-c3ccc(C#N)nc3)c1C2,
29000 nM,1.8 nM,6.1,1.7 µg·h/mL,N#Cc1ccc(-c2n[nH]c3c2Cc2ccc(OCCOCCN4CCOCC4)cc2-3)cn1,
> 52000 nM,1 nM,6.1,3 µg·h/mL,C[C@@H]1CN(CCCOc2ccc3c(c2)-c2[nH]nc(-c4ccc(C#N)nc4)c2C3)C[C@H](C)O1,
